Measurements: ChEMBL document CHEMBL4373647, “Design, synthesis, and antimicrobial evaluation of 1,4-dihydroindeno[1,2-c]pyrazole tethered carbohydrazide hybrids: exploring their in silico ADMET, ergosterol inhibition and ROS inducing potential” (Medchemcomm, 2019)
Converted amounts (≈) assume the structure as drawn. The source made the active and inactive calls. The calls are words filed in the database; no cut-off is given here.

Assays:
Candida albicans [1] = test: Antifungal activity against Candida albicans MTCC 1637 assessed as inhibition of fungal growth incubated for 24 hrs by agar well diffusion method; type: functional; conditions: MTCC 1637, 24 h
Summary of the method: (§1)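 Candida strains from MTCC, pre-cultured and spread on Mueller Hinton agar. Wells received compound dissolved in 10% DMSO, 125–0.97 µg/mL; miconazole standard over the same range, DMSO negative control. After 24 h at 37 °C, MIC was read as the lowest concentration giving an inhibition zone. Duplicate experiments, means given.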

Candida albicans [2] = test: Antifungal activity against Candida albicans MTCC 7315 assessed as inhibition of fungal growth incubated for 24 hrs by agar well diffusion method; type: functional; conditions: MTCC 7315, 24 h; summary of the method: as §1
Candida albicans [3] = test: Antifungal activity against Candida albicans MTCC 3018 assessed as inhibition of fungal growth incubated for 24 hrs by agar well diffusion method; type: functional; conditions: MTCC 3018, 24 h; summary of the method: as §1
Raoultella planticola [4] = test: Antibacterial activity against Klebsiella planticola MTCC 530 assessed as inhibition of bacterial growth incubated for 24 hrs by agar well diffusion method; type: functional; conditions: MTCC 530, 24 h
Summary of the method: (§2)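 Strains from MTCC; inoculum at 0.5 McFarland spread on Mueller-Hinton agar; 6 mm wells loaded with compound over 125–0.97 µg/mL; ciprofloxacin positive control (same range), DMSO negative control. Plates held 24 h at 37 °C; MIC taken as lowest concentration giving a clear inhibition zone. Triplicate runs, mean MIC reported.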

Candida albicans [5] = test: Fungicidal activity against Candida albicans MTCC 3018 assessed as fungal killing incubated for 24 hrs; type: functional; conditions: MTCC 3018, 24 h
Summary of the method: (§3)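 Compound at 125–0.97 µg/mL in Mueller Hinton broth in microcentrifuge tubes, each Candida strain added, held 24 h at 37 °C. 10 µL of the treated suspension plated on Mueller Hinton agar and incubated a further 24 h at 37 °C. MFC is the lowest concentration that kills the strain. Duplicates, means reported.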

Candida albicans [6] = test: Ratio of MFC to MIC against Candida albicans MTCC 227; type: functional
Summary of the method: (§4)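 MIC by agar well diffusion: Candida lawns on Mueller-Hinton agar, wells loaded with compound in 10% DMSO (125–0.97 µg/mL), 24 h at 37 °C, lowest concentration giving an inhibition zone. MFC: compound in Mueller-Hinton broth (125–0.97 µg/mL) with yeast, 24 h at 37 °C, 10 µL plated on agar, lowest killing concentration after 24 h. Ratio is MFC/MIC.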

Candida albicans [7] = test: Fungicidal activity against Candida albicans MTCC 227 assessed as fungal killing incubated for 24 hrs; type: functional; conditions: MTCC 227, 24 h; summary of the method: as §3
Staphylococcus aureus [8] = test: Ratio of MBC to MIC against Staphylococcus aureus MLS-16 MTCC 2940; type: functional
MRC5 = test: Cytotoxicity against human MRC5 cells incubated for 48 hrs by MTT assay; type: cell-based; conditions: MRC5, 48 h
Summary of the method: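 Normal human lung MRC5 cells grown 24 h in 96-well plates, then exposed to a range of compound concentrations for 48 h. MTT (250 µg/mL) added for 2 h, medium replaced by DMSO, absorbance read at 570 nm. Miconazole positive control, DMSO negative control. Triplicates, mean ± S.D.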

Candida albicans [9] = test: Ratio of MFC to MIC against Candida albicans MTCC 4748; type: functional; summary of the method: as §4
Candida parapsilosis [10] = test: Fungicidal activity against Candida parapsilosis MTCC 1744 assessed as fungal killing incubated for 24 hrs; type: functional; conditions: Lodderomyces parapsilosis, MTCC 1744, 24 h; summary of the method: as §3
Raoultella planticola [11] = test: Bactericidal activity against Klebsiella planticola MTCC 530 assessed as bacterial killing incubated for 24 hrs; type: functional; conditions: MTCC 530, 24 h
Summary of the method: (§5)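 Broth tube assay: compound at 0–125 µg/mL in Mueller Hinton broth, overnight culture added to 0.5 McFarland (1.5 × 10^8 cfu/mL), held 24 h at 37 °C. 10 µL from each tube plated on Mueller Hinton agar. MBC is the lowest concentration that kills the strain. Duplicates, means reported.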

Candida albicans [12] = test: Fungicidal activity against Candida albicans MTCC 7315 assessed as fungal killing incubated for 24 hrs; type: functional; conditions: MTCC 7315, 24 h; summary of the method: as §3
Pichia sporocuriosa [13] = test: Fungicidal activity against Issatchenkia hanoiensis MTCC 4755 assessed as fungal killing incubated for 24 hrs; type: functional; conditions: MTCC 4755, 24 h; summary of the method: as §3
Bacillus subtilis [14] = test: Bactericidal activity against Bacillus subtilis MTCC 121 assessed as bacterial killing incubated for 24 hrs; type: functional; conditions: MTCC 121, 24 h; summary of the method: as §5
Candida albicans [15] = test: Antifungal activity against Candida albicans MTCC 183 assessed as inhibition of fungal growth incubated for 24 hrs by agar well diffusion method; type: functional; summary of the method: as §1
Micrococcus luteus [16] = test: Antibacterial activity against Micrococcus luteus MTCC 2470 assessed as inhibition of bacterial growth incubated for 24 hrs by agar well diffusion method; type: functional; conditions: MTCC 2470, 24 h; summary of the method: as §2
Candida albicans [17] = test: Fungicidal activity against Candida albicans MTCC 1637 assessed as fungal killing incubated for 24 hrs; type: functional; conditions: MTCC 1637, 24 h; summary of the method: as §3
Staphylococcus aureus [18] = test: Antibacterial activity against Staphylococcus aureus MTCC 96 assessed as inhibition of bacterial growth incubated for 24 hrs by agar well diffusion method; type: functional; conditions: MTCC 96, 24 h; summary of the method: as §2
Nakaseomyces glabratus [19] = test: Fungicidal activity against Candida glabrata MTCC 3019 assessed as fungal killing incubated for 24 hrs; type: functional; conditions: MTCC 3019, 24 h; summary of the method: as §3
Bacillus subtilis [20] = test: Ratio of MBC to MIC against Bacillus subtilis MTCC 121; type: functional
Staphylococcus aureus [21] = test: Bactericidal activity against Staphylococcus aureus MLS-16 MTCC 2940 assessed as bacterial killing incubated for 24 hrs; type: functional; conditions: MLS-16 MTCC 2940, 24 h; summary of the method: as §5
Pseudomonas aeruginosa = test: Ratio of MBC to MIC for Pseudomonas aeruginosa MTCC 2453; type: functional
Candida albicans [22] = test: Ratio of MFC to MIC against Candida albicans MTCC 183; type: functional
Nakaseomyces glabratus [23] = test: Ratio of MFC to MIC against Candida glabrata MTCC 3019; type: functional; summary of the method: as §4
Candida albicans [24] = test: Ratio of MFC to MIC against Candida albicans MTCC 1637; type: functional
Pichia kudriavzevii = test: Antifungal activity against Candida krusei MTCC 3020 assessed as inhibition of fungal growth incubated for 24 hrs by agar well diffusion method; type: functional; conditions: MTCC 3020, 24 h; summary of the method: as §1
Staphylococcus aureus [25] = test: Antibacterial activity against Staphylococcus aureus MLS-16 MTCC 2940 assessed as inhibition of bacterial growth incubated for 24 hrs by agar well diffusion method; type: functional; conditions: MLS-16 MTCC 2940, 24 h; summary of the method: as §2
Staphylococcus aureus [26] = test: Ratio of MBC to MIC against Staphylococcus aureus MTCC 96; type: functional
Pichia sporocuriosa [27] = test: Ratio of MFC to MIC against Issatchenkia hanoiensis MTCC 4755; type: functional; summary of the method: as §4
Candida albicans [28] = test: Fungicidal activity against Candida albicans MTCC 4748 assessed as fungal killing incubated for 24 hrs; type: functional; conditions: MTCC 4748, 24 h; summary of the method: as §3
Escherichia coli = test: Antibacterial activity against Escherichia coli MTCC 739 assessed as inhibition of bacterial growth incubated for 24 hrs by agar well diffusion method; type: functional; conditions: MTCC 739, 24 h; summary of the method: as §2
Candida albicans [29] = test: Ratio of MFC to MIC against Candida albicans MTCC 7315; type: functional; summary of the method: as §4
Candida albicans [30] = test: Fungicidal activity against Candida albicans MTCC 183 assessed as fungal killing incubated for 24 hrs; type: functional; summary of the method: as §3
Bacillus subtilis [31] = test: Antibacterial activity against Bacillus subtilis MTCC 121 assessed as inhibition of bacterial growth incubated for 24 hrs by agar well diffusion method; type: functional; conditions: MTCC 121, 24 h; summary of the method: as §2
Candida parapsilosis [32] = test: Ratio of MFC to MIC against Candida parapsilosis MTCC 1744; type: functional; summary of the method: as §4
Micrococcus luteus [33] = test: Ratio of MBC to MIC against Micrococcus luteus MTCC 2470; type: functional

MIC (Candida albicans [1]) [µg/mL]	MIC (Candida albicans [2]) [µg/mL]	MIC (Candida albicans [3]) [µg/mL]	MIC (Micrococcus luteus [16]) [µg/mL]	MIC (Staphylococcus aureus [18]) [µg/mL]	Structure (SMILES)	MIC (Raoultella planticola [4]) [µg/mL]	MFC (Candida albicans [5]) [µg/mL]	Ratio (Candida albicans [6])	MFC (Candida albicans [7]) [µg/mL]	Ratio (Staphylococcus aureus [8])	IC50 (MRC5) [µg/mL]	Ratio (Candida albicans [9])	MFC (Candida parapsilosis [10]) [µg/mL]	MBC (Raoultella planticola [11]) [µg/mL]	MFC (Candida albicans [12]) [µg/mL]	MFC (Pichia sporocuriosa [13]) [µg/mL]	MBC (Bacillus subtilis [14]) [µg/mL]	MFC (Candida albicans [17]) [µg/mL]	MFC (Nakaseomyces glabratus [19]) [µg/mL]	Ratio (Bacillus subtilis [20])	also measured
15.6 (≈ 46.4 µM)	15.6 (≈ 46.4 µM)	15.6 (≈ 46.4 µM)	7.8 (≈ 23.2 µM)	3.9 (≈ 11.6 µM)	O=C(N/N=C/c1ccc(O)cc1)c1n[nH]c2c1Cc1cc(F)ccc1-2	7.8 (≈ 23.2 µM)	31.2 (≈ 92.8 µM)	2	15.6 (≈ 46.4 µM)	2	28.9 (≈ 85.9 µM)	2	31.2 (≈ 92.8 µM)	15.6 (≈ 46.4 µM)	31.2 (≈ 92.8 µM)	62.4 (≈ 186 µM)	15.6 (≈ 46.4 µM)	31.2 (≈ 92.8 µM)	31.2 (≈ 92.8 µM)	2	MIC (Candida albicans [15]): inactive; MBC (Staphylococcus aureus [21]): 7.8 µg/mL (≈ 23.2 µM); Ratio (Pseudomonas aeruginosa): 2; Ratio (Candida albicans [22]): 2; Ratio (Nakaseomyces glabratus [23]): 2; Ratio (Candida albicans [24]): 2; MIC (Pichia kudriavzevii): 15.6 µg/mL (≈ 46.4 µM); MIC (Staphylococcus aureus [25]): 3.9 µg/mL (≈ 11.6 µM); Ratio (Staphylococcus aureus [26]): 2; Ratio (Pichia sporocuriosa [27]): 2; MFC (Candida albicans [28]): 31.2 µg/mL (≈ 92.8 µM); MIC (Escherichia coli): 3.9 µg/mL (≈ 11.6 µM); Ratio (Candida albicans [29]): 2; MFC (Candida albicans [30]): inactive; MIC (Bacillus subtilis [31]): 7.8 µg/mL (≈ 23.2 µM); Ratio (Candida parapsilosis [32]): 2; Ratio (Micrococcus luteus [33]): 2
7.8 (≈ 20.6 µM)	7.8 (≈ 20.6 µM)	7.8 (≈ 20.6 µM)	3.9 (≈ 10.3 µM)	3.9 (≈ 10.3 µM)	COc1ccc2c(c1)Cc1c(C(=O)N/N=C/c3ccc(O)c(OC)c3)n[nH]c1-2	3.9 (≈ 10.3 µM)	15.6 (≈ 41.2 µM)	2	7.8 (≈ 20.6 µM)	2	40.8 (≈ 108 µM)	2	15.6 (≈ 41.2 µM)	7.8 (≈ 20.6 µM)	15.6 (≈ 41.2 µM)	31.2 (≈ 82.5 µM)	15.6 (≈ 41.2 µM)	15.6 (≈ 41.2 µM)	15.6 (≈ 41.2 µM)	2	MIC (Candida albicans [15]; MTCC 183, 24 h): 15.6 µg/mL (≈ 41.2 µM); MBC (Staphylococcus aureus [21]): 7.8 µg/mL (≈ 20.6 µM); Ratio (Pseudomonas aeruginosa): 2; Ratio (Candida albicans [22]): 2; Ratio (Nakaseomyces glabratus [23]): 2; Ratio (Candida albicans [24]): 2; MIC (Pichia kudriavzevii): 7.8 µg/mL (≈ 20.6 µM); MIC (Staphylococcus aureus [25]): 3.9 µg/mL (≈ 10.3 µM); Ratio (Staphylococcus aureus [26]): 2; Ratio (Pichia sporocuriosa [27]): 2; MFC (Candida albicans [28]): 15.6 µg/mL (≈ 41.2 µM); MIC (Escherichia coli): 3.9 µg/mL (≈ 10.3 µM); Ratio (Candida albicans [29]): 2; MFC (Candida albicans [30]; MTCC 183, 24 h): 31.2 µg/mL (≈ 82.5 µM); MIC (Bacillus subtilis [31]): 7.8 µg/mL (≈ 20.6 µM); Ratio (Candida parapsilosis [32]): 2; Ratio (Micrococcus luteus [33]): 2
15.6 (≈ 44.8 µM)	7.8 (≈ 22.4 µM)	15.6 (≈ 44.8 µM)	7.8 (≈ 22.4 µM)	3.9 (≈ 11.2 µM)	COc1cc(/C=N/NC(=O)c2n[nH]c3c2Cc2ccccc2-3)ccc1O	3.9 (≈ 11.2 µM)	31.2 (≈ 89.6 µM)	2	15.6 (≈ 44.8 µM)	2	31.2 (≈ 89.6 µM)	2	31.2 (≈ 89.6 µM)	7.8 (≈ 22.4 µM)	15.6 (≈ 44.8 µM)	31.2 (≈ 89.6 µM)	7.8 (≈ 22.4 µM)	31.2 (≈ 89.6 µM)	7.8 (≈ 22.4 µM)	2	MIC (Candida albicans [15]): inactive; MBC (Staphylococcus aureus [21]): 15.6 µg/mL (≈ 44.8 µM); Ratio (Pseudomonas aeruginosa): 2; Ratio (Candida albicans [22]): 2; Ratio (Nakaseomyces glabratus [23]): 2; Ratio (Candida albicans [24]): 2; MIC (Pichia kudriavzevii): 15.6 µg/mL (≈ 44.8 µM); MIC (Staphylococcus aureus [25]): 7.8 µg/mL (≈ 22.4 µM); Ratio (Staphylococcus aureus [26]): 2; Ratio (Pichia sporocuriosa [27]): 2; MFC (Candida albicans [28]): 7.8 µg/mL (≈ 22.4 µM); MIC (Escherichia coli): 7.8 µg/mL (≈ 22.4 µM); Ratio (Candida albicans [29]): 2; MFC (Candida albicans [30]): inactive; MIC (Bacillus subtilis [31]): 3.9 µg/mL (≈ 11.2 µM); Ratio (Candida parapsilosis [32]): 2; Ratio (Micrococcus luteus [33]): 2
